# Reference: ChEMBL document CHEMBL1128551, “Decapeptide agonists of human C5a: the relationship between conformation and neutrophil response” (J Med Chem, 1995)
# Where a SMILES comes first, the peptide text is derived from it.
# Biological target: T1, C5a anaphylatoxin chemotactic receptor 1 (Homo sapiens, UniProt P21730)
# T1 sequence (P21730 whole entry): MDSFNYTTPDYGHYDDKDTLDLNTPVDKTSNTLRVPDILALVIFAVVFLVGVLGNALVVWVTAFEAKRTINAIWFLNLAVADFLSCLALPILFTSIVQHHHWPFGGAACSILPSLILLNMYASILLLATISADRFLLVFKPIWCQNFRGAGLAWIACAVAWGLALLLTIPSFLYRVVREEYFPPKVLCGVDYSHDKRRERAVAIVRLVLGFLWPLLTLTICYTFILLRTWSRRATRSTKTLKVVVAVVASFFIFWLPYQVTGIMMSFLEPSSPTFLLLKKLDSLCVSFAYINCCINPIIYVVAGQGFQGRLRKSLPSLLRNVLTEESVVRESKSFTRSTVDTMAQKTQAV
# Experiment: Release of beta-glucuronidase from human polymorphonuclear leukocytes(PMN)
# Format: functional
# Summary of the method: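 Human PMNs pretreated with cytochalasin B (5 μg/mL, 10 min, 37 °C). 10^6 cells incubated with stimulant 60 min at 37 °C, then centrifuged. Supernatant reacted with 0.01 M p-nitrophenyl β-D-glucuronide in 0.1 M sodium acetate pH 4 for 18 h, in triplicate. Stopped with 0.4 M glycine pH 10. EC50 from dose-response.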
row,Compound,EC50 [µM]
1,CSCC[C@H](NC(=O)[C@H](CC(=O)O)NC(=O)[C@H](CCCCN)NC(=O)[C@H](Cc1ccccc1)NC(=O)[C@H](CO)NC(=O)[C@@H](N)Cc1ccc(O)cc1)C(=O)N1CCC[C@H]1C(=O)N[C@@H](CC(C)C)C(=O)NCC(=O)N[C@@H](CCCNC(=N)N)C(=O)O,80
2,H-YSFKDCPLGR-OH,> 1000
3,H-YSFKGMLLGR-OH,70
4,H-YSFKDMQLGR-OH,520
5,CSCC[C@H](NC(=O)[C@H](CC(=O)O)NC(=O)[C@H](CCCCN)NC(=O)[C@H](Cc1ccccc1)NC(=O)[C@H](CO)NC(=O)[C@@H](N)Cc1ccc(O)cc1)C(=O)N1CCC[C@H]1C(=O)N[C@@H](C)C(=O)NCC(=O)N[C@@H](CCCNC(=N)N)C(=O)O,680
6,CSCC[C@H](NC(=O)[C@H](CC(=O)O)NC(=O)[C@H](CCCCN)NC(=O)[C@H](Cc1ccccc1)NC(=O)[C@H](CO)NC(=O)[C@@H](N)Cc1ccc(O)cc1)C(=O)N[C@@H](CCC(N)=O)C(=O)N[C@@H](CC(C)C)C(=O)N1CCC[C@H]1C(=O)N[C@@H](CCCNC(=N)N)C(=O)O,> 1000
7,H-ISHKDMQLGR-OH,0.0123
8,H-YSFKGLLLGR-OH,27.7
9,CC(C)C[C@H](NC(=O)[C@@H]1CCCN1C(=O)[C@H](CS)NC(=O)[C@H](CC(=O)O)NC(=O)[C@H](CCCCN)NC(=O)[C@H](Cc1ccccc1)NC(=O)[C@H](CO)NC(=O)[C@@H](N)Cc1ccc(O)cc1)C(=O)N[C@@H](CS)C(=O)N[C@@H](CCCNC(=N)N)C(=O)O (H-YSFKDCPLCR-OH),> 1000
10,H-YSFKDMQPGR-OH,42
11,CC(C)C[C@H](NC(=O)[C@@H]1CCCN1C(=O)[C@H](C)NC(=O)[C@H](CC(=O)O)NC(=O)[C@H](CCCCN)NC(=O)[C@H](Cc1ccccc1)NC(=O)[C@H](CO)NC(=O)[C@@H](N)Cc1ccc(O)cc1)C(=O)NCC(=O)N[C@@H](CCCNC(=N)N)C(=O)O,207
